Broadly, the inhibition is the percentage by which the read-out fell short of the control. As a reminder, the IC50 is the concentration needed to halve the response being measured.

Calls of active or inactive are those of the source. The calls are words filed in the database; no cut-off is given here.

Here are results for 23 molecules from ChEMBL document CHEMBL3751780, “Rational design, synthesis and in vitro evaluation of allylidene hydrazinecarboximidamide derivatives as BACE-1 inhibitors” (Bioorg Med Chem Lett, 2016).

In data set [1] the target is T1, Beta-secretase 1 (Homo sapiens, UniProt P56817). Briefly: Inhibition of human BACE1 (1 to 460 residues) using APP-based peptide as substrate at 10 uM incubated for 60 mins by FRET analysis. A digest of the protocol:
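Measured by FRET. Test compounds were screened at one fixed concentration and reported as percent inhibition, given as mean ± SD of triplicate experiments performed independently.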

The nature of data set [2]: Cytotoxicity against human […] cells at 10 uM after 24 hrs by MTT assay. It counts as cell-based.
Data set [3] has as its target T1, Beta-secretase 1. The data set is described as follows: Inhibition of human BACE1 (1 to 460 residues) using APP-based peptide as substrate incubated for 60 mins by FRET analysis.

T1 sequence (P56817 whole entry, the tested form may be a part): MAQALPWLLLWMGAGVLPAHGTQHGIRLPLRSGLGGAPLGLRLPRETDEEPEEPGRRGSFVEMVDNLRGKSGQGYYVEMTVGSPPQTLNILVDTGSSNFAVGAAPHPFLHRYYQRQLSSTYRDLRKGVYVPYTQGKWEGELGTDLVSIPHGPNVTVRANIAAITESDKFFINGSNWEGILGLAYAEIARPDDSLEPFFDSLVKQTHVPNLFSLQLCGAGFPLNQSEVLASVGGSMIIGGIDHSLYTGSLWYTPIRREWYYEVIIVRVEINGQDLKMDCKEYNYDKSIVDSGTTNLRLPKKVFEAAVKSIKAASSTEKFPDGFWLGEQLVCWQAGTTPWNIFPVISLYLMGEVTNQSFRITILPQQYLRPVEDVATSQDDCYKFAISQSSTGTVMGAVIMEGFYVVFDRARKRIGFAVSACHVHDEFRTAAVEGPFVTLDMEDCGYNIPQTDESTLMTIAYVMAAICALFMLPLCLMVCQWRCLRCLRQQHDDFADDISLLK

In turn, `COc1ccc(C(/C=C/c2cc(OC)ccc2OC)=N\NC(=N)N)cc1` came in with an inhibition against Beta-secretase 1 [1] of 10.3%. In addition, the Activity result in data set [2] was “Non-toxic”.
For `CN(C)c1ccc(/C=C/C(=N/NC(=N)N)c2cccc([N+](=O)[O-])c2)cc1` the same measures were 28% and “Non-toxic”.
For `COc1ccc(/C=C/C(=N/NC(=N)N)c2ccc(Cl)cc2Cl)cc1OC` the same measures were 21.8% and “Non-toxic”.
For `COc1ccc(/C=C/C(=N/NC(=N)N)c2cccc([N+](=O)[O-])c2)cc1OC` the same measures were 45.8% and “Non-toxic”.
Take `N=C(N)N/N=C(/C=C/c1cccc([N+](=O)[O-])c1)c1ccc([N+](=O)[O-])cc1`: the inhibition at Beta-secretase 1 [1] was determined as 62.1%. Besides, the Activity entry in data set [2] is “Non-toxic”.
For `N=C(N)N/N=C(/C=C/c1cccc([N+](=O)[O-])c1)c1ccc(Cl)cc1Cl` the same measures were 5.4% and “Non-toxic”.
For `CN(C)c1ccc(/C=C/C(=N/NC(=N)N)c2ccccc2)cc1` the same measures were “inactive” and “Non-toxic”.
For `CN(C)c1ccc(/C=C/C(=N/NC(=N)N)c2ccc([N+](=O)[O-])cc2)cc1` the same measures were 23.9% and “Non-toxic”.
On to `COc1ccc(C(/C=C/c2cccc([N+](=O)[O-])c2)=N\NC(=N)N)cc1`, for which the inhibition against Beta-secretase 1 [1] came out at 11%. Also, the Activity entry in data set [2] is “Non-toxic”.
In turn, `COc1ccc(/C=C/C(=N/NC(=N)N)c2ccc(Cl)cc2)cc1OC` showed an inhibition against Beta-secretase 1 [1] of 78.2%. Further, the midpoint of inhibition against Beta-secretase 1 [3], the IC50, lay at 6.42 µM. In addition, in data set [2], the Activity result is reported as “Non-toxic”.
`N=C(N)N/N=C(/C=C/c1cccc([N+](=O)[O-])c1)c1cccc(Br)c1` yielded an inhibition on Beta-secretase 1 [1] of 10.8%. Further, the Activity entry in data set [2] is “Non-toxic”.
For `N=C(N)N/N=C(/C=C/c1ccccc1)c1ccc(Cl)cc1` the same measures were 18% and “Non-toxic”.
For `COc1ccc(/C=C/C(=N/NC(=N)N)c2ccccc2)cc1OC` the same measures were 42.1% and “Non-toxic”.
For `Cc1ccc(C(/C=C/c2ccc(N(C)C)cc2)=N\NC(=N)N)cc1` the same measures were 10.8% and “Non-toxic”.
On Beta-secretase 1 [1], `COc1ccc(OC)c(/C=C/C(=N/NC(=N)N)c2cccc(Br)c2)c1` registered an inhibition of 23.9%. Besides, the Activity entry in data set [2] was “Non-toxic”.
Turning to `N=C(N)N/N=C(/C=C/c1ccccc1)c1cccc([N+](=O)[O-])c1`, at Beta-secretase 1 [1], the inhibition is 23.4%. Besides, in data set [2], the Activity entry is listed as “Non-toxic”.
For `N=C(N)N/N=C(/C=C/c1ccccc1)c1ccccc1` the same measures were 10.8% and “Non-toxic”.
For `N=C(N)N/N=C(/C=C/c1ccccc1)c1ccc([N+](=O)[O-])cc1` the same measures were 13.5% and “Non-toxic”.
For `COc1ccc(OC)c(/C=C/C(=N/NC(=N)N)c2ccccc2)c1` the same measures were 32.6% and “Non-toxic”.
On Beta-secretase 1 [1], `N=C(N)N/N=C(/C=C/c1cccc([N+](=O)[O-])c1)c1ccccc1` displayed an inhibition of 47.9%. Besides, the Activity entry in data set [2] is given as “Non-toxic”.
For `COc1ccc(/C=C/C(=N/NC(=N)N)c2cccc(Br)c2)cc1OC` the same measures were 25.9% and “Non-toxic”.
Consider `N=C(N)N/N=C(/C=C/c1ccccc1)c1cccc(O)c1`, for which the Activity entry in data set [2] is listed as “Non-toxic”.
At Beta-secretase 1 [1], `COc1ccc(/C=C/C(=N/NC(=N)N)c2ccc([N+](=O)[O-])cc2)cc1OC` had an inhibition of 61.2%. Moreover, in data set [2], the Activity entry was “Non-toxic”.
